Data set [1] has as its system Leishmania donovani. Nature of the data set: Antileishmanial activity against Leishmania donovani MHOM/IN/90/GE1F8R promastigotes after 72 hrs by Alamarblue assay. The data set is classed as functional, organism-based. The method in brief: (§1)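 Log-phase promastigotes (10⁵/well, grown in Schneider's medium with 10% FBS at 26 °C) added to serial compound dilutions in phenol red-free RPMI 1640 with 10% heat-inactivated FBS, plus 10% alamarBlue. Incubated 72 h at 27 °C in the dark. Read at 560 nm against 590 nm reference. Single-concentration screen at 25 µM. IC50 by non-linear regression. Three experiments, each in duplicate.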

Data set [2] relates to Leishmania amazonensis. Nature of the data set: Antileishmanial activity against Leishmania amazonensis MHOM/BR/77/LTB0016 promastigotes after 72 hrs by Alamarblue assay. It counts as functional, organism-based. The following applies: MHOM/BR/77/LTB0016, 72 h. Summed up:
as §1
Background: Resazurin is reduced to fluorescent resorufin, in cell work by metabolically active cells.

Data set [3] has as its system Leishmania amazonensis. Briefly: Antileishmanial activity against Leishmania amazonensis MHOM/BR/77/LTB0016 promastigotes at 25 uM after 72 hrs by Alamarblue assay relative to control. It counts as functional. Summed up:
as §1

The test system of data set [4] is Leishmania donovani. Briefly: Antileishmanial activity against Leishmania donovani MHOM/IN/90/GE1F8R promastigotes at 25 uM after 72 hrs by Alamarblue assay relative to control. It counts as functional. Summed up: as §1
Data set [5] relates to Leishmania amazonensis. Briefly: Antileishmanial activity against Leishmania amazonensis MHOM/BR/77/LTB0016 amastigotes infected in mouse J774A.1 cells assessed as reduction in transformation of rescued amastigotes to promastiogtes after 24 hrs by Alamarblue assay. Conditions: MHOM/BR/77/LTB0016, J774.A1, 24 h. It counts as functional, organism-based.
Data set [6] can be described thus: Selectivity index, ratio of CC50 for mouse J774A.1 cells to IC50 for Leishmania amazonensis MHOM/BR/77/LTB0016 amastigotes infected in mouse J774A.1 cells. The data set is classed as toxicity, cell-based. The following applies: read-out: Ratio CC50/IC50. Summed up: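 SI = CC50 in J774A.1 macrophages divided by IC50 against intracellular L. amazonensis amastigotes.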

Data set [7] in a line: Cytotoxicity against mouse J774A.1 cells. It counts as cell-based, J774.A1.
The test system of data set [8] is Leishmania amazonensis. Nature of the data set: Induction of mitochondrial membrane potential loss in Leishmania amazonensis MHOM/BR/77/LTB0016 promastigotes at antileishmanial IC90 after 24 hrs by JC-1 staining-based spectrofluorometric analysis. The data set is classed as functional, organism-based.
The test system of data set [9] is Leishmania amazonensis. Briefly: Potency index, ratio of miltefosine IC50 to compound IC50 for Leishmania amazonensis MHOM/BR/77/LTB0016 amastigotes infected in mouse J774A.1 cells. The data set is classed as functional.
For data set [10], the system named is Leishmania donovani. Briefly: Antileishmanial activity against Leishmania donovani MHOM/SD/00/1S-2D promastigotes preincubated for 2 hrs followed by compound wash measured after 48 hrs by MTT assay. It counts as functional, organism-based. A general note: Formazan colour is commonly taken as a measure of viable cells.

Activity calls are given as the source filed them. The rule behind the calls is not given here. Where only a bound is given, the exact number is not on record here.

Turning to `CCCNC1=CC(=O)c2cccc3cccc1c23`, the IC50 with Leishmania donovani [1] and in the data set on Leishmania amazonensis [2] was over 25 µM each time.
On to `O=C1C=Cc2cccc3ccc(N4CCCCC4)c1c23`, for which the IC50 with Leishmania donovani [1] and with Leishmania amazonensis [2] was over 25 µM each time.
On to `O=C1C(Nc2cccnc2)=Cc2cccc3cccc1c23`, for which the Activity in the data set with Leishmania amazonensis [3] and in the data set on Leishmania donovani [4] was under 25% throughout. Moreover, the IC50 in the data set on Leishmania donovani [1] and in the data set with Leishmania amazonensis [2] was over 25 µM in each case.
For `CCCCCCCCCCCCCCCCOP(=O)([O-])OCC[N+](C)(C)C` [MILTEFOSINE], the IC50 with Leishmania amazonensis [5] was found to be 3.1 µM; with Leishmania donovani [1], 3.3 µM; with Leishmania amazonensis [2] it was 6.5 µM. Besides, in data set [6], the selectivity ratio came to 23.8. In [7], half-maximal cytotoxicity (CC50) was put at 73.7 µM. For the same compound, the result in the data set on Leishmania amazonensis [8] was Active.
Regarding `O=C1C=Cc2cccc3ccc(NCCO)c1c23`, the IC50 in the data set on Leishmania donovani [1] was over 25 µM; in the data set on Leishmania amazonensis [2], 27.4 µM.
Taken in the same sequence, the figures for `Nc1ccc2cccc3c2c1C(=O)C=C3` were over 25 µM and 26.2 µM.
As for `N#Cc1ccc(NC2=Cc3cccc4cccc(c34)C2=O)cc1`, the IC50 in the data set with Leishmania donovani [1] and in the data set with Leishmania amazonensis [2] was over 25 µM throughout.
For the compound `O=C1C=Cc2cccc3cccc1c23` [PERINAPHTHENONE], the IC50 in the data set with Leishmania donovani [1] and in the data set with Leishmania amazonensis [2] was over 25 µM throughout.
`O=C1C=Cc2cccc3ccc(N4CCN(Cc5ccccc5)CC4)c1c23`: the IC50 in the data set on Leishmania amazonensis [5] was 0.6 µM; in the data set on Leishmania donovani [1] it was 14 µM; with Leishmania amazonensis [2], 11.6 µM. For the same compound, the “Ratio IC50” value in the data set with Leishmania amazonensis [9] is 3 - 5. Further, the selectivity ratio in [6] was found to be 153. Moreover, in data set [7], the CC50 was 91.7 µM. Further, the outcome in the data set on Leishmania amazonensis [8] was inactive.
For `O=C1C(Nc2ccccc2)=Cc2cccc3cccc1c23`, the IC50 in the data set with Leishmania donovani [1] and with Leishmania amazonensis [2] was over 25 µM throughout.
With `O=C1C(O)=Cc2cccc3ccc(-c4ccccc4)c1c23`, in the data set on Leishmania donovani [10], the IC50 is 35 to 40 µM.
For the compound `O=C1C=Cc2cccc3ccc(Nc4ccccc4)c1c23`, the IC50 in the data set with Leishmania donovani [1] and in the data set with Leishmania amazonensis [2] was over 25 µM each time.
In the case of `O=C1C(Nc2ccccn2)=Cc2cccc3cccc1c23`, the half-inhibitory concentration (IC50) in the data set with Leishmania donovani [1] and in the data set with Leishmania amazonensis [2] was over 25 µM throughout.
`CN(CCO)C1=CC(=O)c2cccc3cccc1c23`: the IC50 in the data set on Leishmania donovani [1] and in the data set on Leishmania amazonensis [2] was over 25 µM each time.
Turning to `O=C1C(N2CCN(c3ncccn3)CC2)=Cc2cccc3cccc1c23`, the IC50 in the data set on Leishmania donovani [1] and in the data set on Leishmania amazonensis [2] was over 25 µM throughout.
As for `CN(C)CCNc1ccc2cccc3c2c1C(=O)C=C3`, the figures for the IC50 in the data set on Leishmania amazonensis [5], in the data set on Leishmania donovani [1] and with Leishmania amazonensis [2] were 0.7 µM, 2.8 µM and 1.4 µM, respectively. Moreover, the selectivity ratio in data set [6] is 55.6. The compound further returned a CC50 in data set [7] of 38.9 µM. The result with Leishmania amazonensis [8] was Active.
Consider `CN(C)CCNC1=CC(=O)c2cccc3cccc1c23`, for which the IC50 was found to be 0.6 µM in the data set on Leishmania amazonensis [5], 4.3 µM in the data set with Leishmania donovani [1] and 2.1 µM in the data set with Leishmania amazonensis [2]. In the data set with Leishmania amazonensis [9], the “Ratio IC50” value is on record as 3 - 5. In addition, in data set [6], the selectivity ratio was 159. In data set [7], this compound registered a CC50 of 95.6 µM. In the data set with Leishmania amazonensis [8], the result was Active.
Take `O=C1C=Cc2cccc3ccc(Nc4ccccn4)c1c23`: the IC50 with Leishmania donovani [1] and in the data set on Leishmania amazonensis [2] was over 25 µM throughout.
Turning to `CN(C)CCNc1ccc2cccc3c2c1C=CC3=O`, the IC50 with Leishmania donovani [1] is 32.7 µM; in the data set on Leishmania amazonensis [2], 7.2 µM.
Taken in the same sequence, the figures for `N#Cc1ccc(Nc2ccc3cccc4c3c2C(=O)C=C4)cc1` were over 25 µM and over 25 µM.
As for `CN(CCO)C1=Cc2cccc3cccc(c23)C1=O`, the Activity with Leishmania amazonensis [3] and in the data set on Leishmania donovani [4] was under 25% throughout. Besides, the IC50 in the data set on Leishmania donovani [1] and with Leishmania amazonensis [2] was over 25 µM in each case.
`O=C1C(N2CCN(Cc3ccccc3)CC2)=Cc2cccc3cccc1c23`: the IC50 in the data set on Leishmania amazonensis [5] was found to be 2.4 µM; with Leishmania donovani [1], 26.4 µM; in the data set with Leishmania amazonensis [2], 24 µM. The selectivity ratio in data set [6] is 51. The CC50 in data set [7] came out at 122 µM. Also, the result with Leishmania amazonensis [8] was inactive.
`O=C1C=C(N2CCCCC2)c2cccc3cccc1c23`: the IC50 with Leishmania donovani [1] and in the data set with Leishmania amazonensis [2] was over 25 µM throughout.
For `CN(CCO)c1ccc2cccc3c2c1C(=O)C=C3`, the half-inhibitory concentration (IC50) in the data set on Leishmania donovani [1] and in the data set on Leishmania amazonensis [2] was over 25 µM throughout.
As for `O=C1C=Cc2cccc3ccc(NCc4ccccc4)c1c23`, the results for the IC50 with Leishmania amazonensis [5], in the data set with Leishmania donovani [1] and in the data set on Leishmania amazonensis [2] were 2.3 µM, 8.3 µM and 3.5 µM, respectively. Further, the selectivity ratio in [6] was determined as 4.1. Moreover, in [7], the midpoint of cytotoxicity, the CC50, lay at 9.4 µM. Moreover, the outcome with Leishmania amazonensis [8] was Active.
`CCCNc1ccc2cccc3c2c1C(=O)C=C3`: the IC50 with Leishmania donovani [1] and in the data set with Leishmania amazonensis [2] was over 25 µM throughout.
For the compound `O=C1C=C(N2CCOCC2)c2cccc3cccc1c23`, the IC50 in the data set on Leishmania donovani [1] and with Leishmania amazonensis [2] was over 25 µM in each case.
For the compound `O=C1C=Cc2c(N3CCN(Cc4ccccc4)CC3)ccc3cccc1c23`, the IC50 in the data set on Leishmania donovani [1] stood at 26.3 µM; in the data set on Leishmania amazonensis [2] it was 17.5 µM.
As to `O=C1C=Cc2c(NCc3ccccc3)ccc3cccc1c23`, the IC50 in the data set with Leishmania donovani [1] and in the data set with Leishmania amazonensis [2] was over 25 µM in each case.
For the compound `O=C1C=C(N2CCN(c3ncccn3)CC2)c2cccc3cccc1c23`, the IC50 in the data set on Leishmania donovani [1] and in the data set on Leishmania amazonensis [2] was over 25 µM in each case.
`O=C1C=C(N2CCN(Cc3ccccc3)CC2)c2cccc3cccc1c23`: the values for the IC50 in the data set with Leishmania amazonensis [5], in the data set on Leishmania donovani [1] and with Leishmania amazonensis [2] were 1.1 µM, 24 µM and 9.7 µM, respectively. For the same compound, the selectivity ratio in [6] was 26. The compound further gave a CC50 in data set [7] of 28.5 µM. In the data set with Leishmania amazonensis [8], the result was Active.
Turning to `CCCNC1=Cc2cccc3cccc(c23)C1=O`, the Activity in the data set on Leishmania amazonensis [3] and in the data set with Leishmania donovani [4] was under 25% in each case. The IC50 in the data set on Leishmania donovani [1] and with Leishmania amazonensis [2] was over 25 µM in each case.
With `O=C1C=Cc2cccc3ccc(Nc4cccnc4)c1c23`, the IC50 with Leishmania donovani [1] and in the data set on Leishmania amazonensis [2] was over 25 µM each time.
On to `O=C1C=Cc2cccc3ccc(N4CCN(c5ncccn5)CC4)c1c23`, for which the IC50 in the data set on Leishmania donovani [1] and with Leishmania amazonensis [2] was over 25 µM each time.
For `O=C1C=C(NCc2ccccc2)c2cccc3cccc1c23`, the IC50 with Leishmania donovani [1] and in the data set with Leishmania amazonensis [2] was over 25 µM in each case.
Consider `O=C1C(N2CCOCC2)=Cc2cccc3cccc1c23`, for which the IC50 in the data set on Leishmania donovani [1] and in the data set with Leishmania amazonensis [2] was over 25 µM in each case.
In the data set on Leishmania donovani [10], `COC1=Cc2cccc3ccc(-c4ccccc4)c(c23)C1=O` registered a half-maximal inhibitory concentration (IC50) of 35 to 40 µM.
As to `NC1=Cc2cccc3cccc(c23)C1=O`, the Activity in the data set on Leishmania amazonensis [3] and in the data set on Leishmania donovani [4] was under 25% throughout. In addition, the IC50 with Leishmania donovani [1] and with Leishmania amazonensis [2] was over 25 µM throughout.
`O=C1C=Cc2cccc3ccc(O)c1c23`: the IC50 in the data set with Leishmania donovani [1] and in the data set on Leishmania amazonensis [2] was over 25 µM throughout.
Turning to `O=C1C=Cc2cccc3ccc(N4CCOCC4)c1c23`, the IC50 with Leishmania donovani [1] and in the data set with Leishmania amazonensis [2] was over 25 µM in each case.
For the compound `CN(C)CCNC1=Cc2cccc3cccc(c23)C1=O`, the IC50 with Leishmania amazonensis [5] was determined as 0.9 µM; in the data set with Leishmania donovani [1], 9.6 µM; with Leishmania amazonensis [2] it was 6 µM. For the same compound, the “Ratio IC50” value with Leishmania amazonensis [9] is 3 - 5. Besides, the selectivity ratio in [6] stood at 136. Moreover, the midpoint of cytotoxicity in data set [7], the CC50, lay at 122 µM. Also, in the data set with Leishmania amazonensis [8], the result was Active.
Take `O=C1C(NCc2ccccc2)=Cc2cccc3cccc1c23`: the IC50 in the data set with Leishmania donovani [1] and in the data set on Leishmania amazonensis [2] was over 25 µM in each case.

The term IC50 denotes the point on the concentration scale where inhibition reaches its midpoint. The term CC50 denotes the concentration giving 50% cytotoxicity. Read a high CC50 as better tolerance by the cells.

The record behind these values is ChEMBL document CHEMBL4138159, “Design, synthesis and evaluation of amino-substituted 1H-phenalen-1-ones as anti-leishmanial agents” (Eur J Med Chem, 2018).
